Results taken from ChEMBL document CHEMBL1152658, “Antioxidant activity of benzoxazolinonic and benzothiazolinonic derivatives in the LDL oxidation model” (2009).
Active and inactive are the calls of the source. The calls are words filed in the database; no cut-off is given here.

What was measured:
[1] = Cytoprotective activity against minimally oxidized LDL-induced cytotoxicity in BAEC assessed as cell vitality at 10 uM treated for 24 hrs before mO-LDL challenge measured after 16 hrs by MTT assay; assay type: functional, Bos taurus
Method in brief: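 Primary bovine aortic endothelial cells grown in DMEM with 10% newborn calf serum, glutamine and penicillin. Pretreated 24 h with drug in methanol, then 16 h at 37 °C with air-oxidized LDL (100 µg protein/mL, made by incubating LDL at 30 °C without CuSO4 or AAPH) plus drug (final 10 µM). MTT (5 mg solution in PBS) added for 5 h. Formazan dissolved in dimethylformamide, A590 read, expressed as % of control wells.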

BAEC [2] = assay: Cytoprotective activity against LDL-induced cytotoxicity in BAEC assessed as decrease in LDH release at 10 uM treated for 24 hrs before LDL challenge measured after 16 hrs by spectrometry; assay type: functional; conditions: Bos taurus
Method in brief: (§1)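 BAECs (primary, bovine aorta) in DMEM with 10% newborn calf serum, glutamine, penicillin. Pretreated 24 h with drug in methanol (final 10 µM), then 16 h at 37 °C with drug plus native LDL or mO-LDL at 100 µg/mL (mO-LDL from LDL incubated at 30 °C without oxidant). Medium LDH read spectrometrically by NAD reduction, expressed as % of total LDH released by 0.1% Triton X-100; mean (SD) of two incubations in triplicate.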

[3] = Inhibition of CuSO4-induced human LDL oxidation assessed as length of lag phase of conjugated diene formation measured every 10 mins for 8 hrs by spectrophotometry; assay type: functional
Method in brief: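 Human LDL (NaBr density ultracentrifugation, 1.019–1.063 g/mL) oxidized with 16.6 µM CuSO4 at 30 °C. Diene conjugation followed at 234 nm every 10 min for 8 h. Lag-phase length taken from the kinetic curves.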

[4] = Inhibition of AAPH-induced human LDL oxidation assessed as ratio of length of lag phase of conjugated diene formation in presence of compound to untreated control at 5 uM measured every 10 mins for 8 hrs by spectrophotometry; assay type: functional
Method in brief: (§2)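 Human LDL taken from fasting normolipidemic volunteers by sequential NaBr density ultracentrifugation (1.019–1.063 g/mL), protein measured by Peterson method. Oxidation started with 16.6 µM CuSO4 or 2 mM AAPH, compound at 1–100 µM. Conjugated dienes read at 234 nm every 10 min for 8 h at 30 °C. R = lag phase with compound / lag phase without compound.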

BAEC [5] = assay: Cytoprotective activity against minimally oxidized LDL-induced cytotoxicity in BAEC assessed as decrease in number of detached and shrunk cells at 10 uM treated for 24 hrs before mO-LDL challenge measured after 16 hrs by spectrometry; assay type: functional, cell-based; conditions: Bos taurus
Method in brief: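 BAECs pretreated 24 h with drug (final 10 µM in methanol), then exposed 16 h at 37 °C to mO-LDL (100 µg protein/mL, air-oxidized LDL) with drug. Cells examined for morphology: contraction, cytoplasmic ramification, rounding and detachment from wells.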

[6] = Inhibition of CuSO4-induced human LDL oxidation assessed as ratio of length of lag phase of conjugated diene formation in presence of compound to untreated control at 100 uM measured every 10 mins for 8 hrs by spectrophotometry; assay type: functional; method in brief: as §2
[7] = Inhibition of CuSO4-induced human LDL oxidation assessed as ratio of length of lag phase of conjugated diene formation in presence of compound to untreated control at 10 uM measured every 10 mins for 8 hrs by spectrophotometry; assay type: functional; method in brief: as §2
[8] = Inhibition of CuSO4-induced human LDL oxidation assessed as ratio of length of lag phase of conjugated diene formation in presence of compound to untreated control at 5 uM measured every 10 mins for 8 hrs by spectrophotometry; assay type: functional; method in brief: as §2
[9] = Cytoprotective activity against minimally oxidized LDL-induced cytotoxicity in BAEC assessed as LDH release at 10 uM treated for 24 hrs before mO-LDL challenge measured after 16 hrs by spectrometry; assay type: functional, Bos taurus; method in brief: as §1

Compound	Activity [1]	Activity (BAEC [2])	Activity [3]	Ratio [4]	Activity (BAEC [5])	Ratio [6]	Ratio [7]	Ratio [8]	Activity [9]
CCCN1CCc2cc3oc(=O)n(C)c3cc2C1c1cccc(O)c1 (stereo not given)	90%	inactive	Dose-dependent effect	2.4	Active	> 5	> 5	2.5	13.5%
COc1cccc(C2NCCc3cc4oc(=O)n(C)c4cc32)c1 (stereo not given)	90%	inactive	Dose-dependent effect	–	Active	> 5	1.8	1	–
CCCN1CCc2cc3sc(=O)n(C)c3cc2C1c1cccc(OC)c1 (stereo not given)	90%	inactive	Dose-dependent effect	1.9	Active	> 5	> 5	2.1	14.6%
COc1ccc2[nH]c(=O)oc2c1 [COIXOL]	90%	inactive	Dose-dependent effect	–	–	1.5	–	–	–
COc1ccc2[nH]cc(CCNC(C)=O)c2c1 [MELATONIN]	90%	inactive	Dose-dependent effect	–	Active	1.5	–	–	–
CCCCCCCCCN1CCc2cc3oc(=O)n(C)c3cc2C1c1cccc(OC)c1 (stereo not given)	90%	inactive	Dose-dependent effect	–	Active	> 5	3.8	1.7	–
CCCN1CCc2cc(O)c(NC)cc2C1c1cccc(OC)c1 (stereo not given)	90%	inactive	Dose-dependent effect	3.3	Active	> 5	> 5	3.2	13.2%
COc1cccc(C2=NCCc3cc4sc(=O)n(C)c4cc32)c1	90%	inactive	Dose-dependent effect	2.5	Active	> 5	> 5	2.5	14.12%
COc1cccc(C2NCCc3cc4sc(=O)n(C)c4cc32)c1 (stereo not given)	90%	inactive	Dose-dependent effect	2	Active	> 5	> 5	2.1	14.5%
CCCN1CCc2c([nH]c3ccc(CC)cc23)C1c1cccc(OC)c1.Cl (stereo not given)	90%	inactive	Dose-dependent effect	1.5	Active	> 5	> 5	1.6	15.32%
CCCN1CCc2cc3oc(=O)n(C)c3cc2C1c1cccc(OC)c1 (stereo not given)	90%	inactive	Dose-dependent effect	–	Active	> 5	3.3	1.5	–
COc1cccc(C2=NCCc3cc4oc(=O)n(C)c4cc32)c1	90%	inactive	Dose-dependent effect	–	Active	> 5	1.8	1	–
CCCN1CCc2cc(O)c(NC)cc2C1c1cccc(O)c1 (stereo not given)	90%	inactive	–	–	Active	–	–	–	14.1%
